What follows are molecules tested on MDA-MB-231 (human breast cancer) cells (assay: MTT cell viability assay, MDA-MB-231). Settings: MDA-MB-231, 72 h, read-out: Cell viability (%) ±SD.
Type: cell-based
Outline: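 MDA-MB-231 cells were grown as a monolayer in DMEM with 10% heat-inactivated FBS and 1% penicillin-streptomycin at 37 °C in humidified CO2, subcultured every third day with trypsin-EDTA, and used before passage 8. Cells were exposed 72 h to 10, 25 and 50 μM. Medium was removed, MTT added for 3 h at 37 °C, formazan dissolved in DMSO and read at 595 nm. Viability is relative to untreated control, triplicates, ±SD. IC50 comes from the viability-versus-concentration plot.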

**Q.** With `CC(=O)OC[C@@H]1O[C@H](n2cc(Cn3ccc4nc(-c5ccc(C)cc5)cc(=O)n43)nn2)[C@@H](OC(C)=O)[C@H](OC(C)=O)[C@H]1OC(C)=O` (stereo in doubt) [Compound 22, (2S,3S,4R,5S,6S)-2-(Acetoxymethyl)-6-(4-((7-oxo-5-(p-tolyl)pyrazolo[1,5-a]pyrimidin-1(7H)-yl)methyl)-1H-1,2,3-triazol-1-yl)tetrahydro-2H-pyran-3,4,5-triyl triacetate] as the molecule, how does the viability at 10 µM read?
**A.** Its viability at 10 µM is 92.4 ± 5.38%.

**Q.** And the viability at 25 µM?
**A.** The viability at 25 µM was 87.5 ± 6.74%.

**Q.** What about the viability at 50 µM of the same molecule?
**A.** The viability at 50 µM was 85.4 ± 4.16%.

**Q.** `CC(=O)OC[C@@H]1O[C@H](n2cc(Cn3ccc4nc(-c5ccc(Br)cc5)cc(=O)n43)nn2)[C@@H](OC(C)=O)[C@H](OC(C)=O)[C@H]1OC(C)=O` (stereo in doubt) [Compound 24, (2S,3S,4R,5S,6S)-2-(Acetoxymethyl)-6-(4-((5-(4-bromophenyl)-7-oxopyrazolo[1,5-a]pyrimidin-1(7H)-yl)methyl)-1H-1,2,3-triazol-1-yl)tetrahydro-2H-pyran-3,4,5-triyl triacetate] was tested. Which viability at 10 µM did it give?
**A.** Its viability at 10 µM is 100 ± 8.01%.

**Q.** What about the viability at 25 µM of the same molecule?
**A.** Its viability at 25 µM is 100 ± 8.93%.

**Q.** And the viability at 50 µM?
**A.** The viability at 50 µM was 98.5 ± 2.89%.

**Q.** With `CC(=O)OC[C@@H]1O[C@H](n2cc(Cn3ccc4nc(-c5ccc(Cl)cc5)cc(=O)n43)nn2)[C@@H](OC(C)=O)[C@H](OC(C)=O)[C@H]1OC(C)=O` (stereo in doubt) [Compound 25, (2S,3S,4R,5S,6S)-2-(Acetoxymethyl)-6-(4-((5-(4-chlorophenyl)-7-oxopyrazolo[1,5-a]pyrimidin-1(7H)-yl)methyl)-1H-1,2,3-triazol-1-yl)tetrahydro-2H-pyran-3,4,5-triyl triacetate] as the molecule, how does the viability at 10 µM read?
**A.** Its viability at 10 µM is 98.6 ± 2.25%.

**Q.** And the viability at 25 µM?
**A.** Its viability at 25 µM is 93.2 ± 1.96%.

**Q.** What about the viability at 50 µM of the same molecule?
**A.** Its viability at 50 µM is 86.2 ± 9.22%.

**Q.** For `CC(=O)OC[C@@H]1O[C@H](n2cc(Cn3ccc4nc(-c5ccc(C(F)(F)F)cc5)cc(=O)n43)nn2)[C@@H](OC(C)=O)[C@H](OC(C)=O)[C@H]1OC(C)=O` (stereo in doubt) [Compound 27, (2S,3S,4R,5S,6S)-2-(Acetoxymethyl)-6-(4-((7-oxo-5-(4-(trifluoromethyl)phenyl)pyrazolo[1,5-a]pyrimidin-1(7H)-yl)methyl)-1H-1,2,3-triazol-1-yl)tetrahydro-2H-pyran-3,4,5-triyl triacetate], which viability at 10 µM is on record?
**A.** The viability at 10 µM was 93.2 ± 8.51%.

**Q.** And the viability at 25 µM?
**A.** The viability at 25 µM was 89.8 ± 8.75%.

**Q.** What about the viability at 50 µM of the same molecule?
**A.** The viability at 50 µM was 74.8 ± 7.02%.

**Q.** What does the source list for `CC(=O)OC[C@@H]1O[C@H](n2cc(Cn3ccc4nc(-c5ccc(C(C)C)cc5)cc(=O)n43)nn2)[C@@H](OC(C)=O)[C@H](OC(C)=O)[C@H]1OC(C)=O` (stereo in doubt) [Compound 28, (2S,3S,4R,5S,6S)-2-(Acetoxymethyl)-6-(4-((5-(4-isopropylphenyl)-7-oxopyrazolo[1,5-a]pyrimidin-1(7H)-yl)methyl)-1H-1,2,3-triazol-1-yl)tetrahydro-2H-pyran-3,4,5-triyl triacetate]?
**A.** viability at 10 µM: 102 ± 8.51%; viability at 25 µM: 99.1 ± 3.51%; viability at 50 µM: 69.5 ± 17.7%

**Q.** Which viability at 10 µM does the source give for `CC(=O)OC[C@@H]1O[C@H](n2cc(Cn3ccc4nc(-c5ccc6ccccc6c5)cc(=O)n43)nn2)[C@@H](OC(C)=O)[C@H](OC(C)=O)[C@H]1OC(C)=O` (stereo in doubt) [Compound 29, (2S,3S,4R,5S,6S)-2-(Acetoxymethyl)-6-(4-((5-(naphthalen-2-yl)-7-oxopyrazolo[1,5-a]pyrimidin-1(7H)-yl)methyl)-1H-1,2,3-triazol-1-yl)tetrahydro-2H-pyran-3,4,5-triyl triacetate] here?
**A.** The viability at 10 µM was 89.1 ± 4.09%.

**Q.** And the viability at 25 µM?
**A.** Its viability at 25 µM is 81.5 ± 2.58%.

**Q.** And the viability at 50 µM?
**A.** Its viability at 50 µM is 88.4 ± 7.36%.

**Q.** Which results are given for `CC(=O)OC[C@@H]1O[C@H](n2cc(Cn3ccc4nc(-c5ccc(C)cc5)cc(=O)n43)nn2)[C@@H](OC(C)=O)[C@H](OC(C)=O)[C@@H]1OC(C)=O` (stereo in doubt) [Compound 31, (2S,3R,4R,5S,6S)-2-(Acetoxymethyl)-6-(4-((7-oxo-5-(p-tolyl)pyrazolo[1,5-a]pyrimidin-1(7H)-yl)methyl)-1H-1,2,3-triazol-1-yl)tetrahydro-2H-pyran-3,4,5-triyl triacetate]?
**A.** viability at 10 µM: 81.7 ± 8.36%; viability at 25 µM: 88.5 ± 6.73%; viability at 50 µM: 78.8 ± 10.4%

**Q.** Which results are given for `COc1ccc(-c2cc(=O)n3c(ccn3Cc3cn([C@H]4O[C@@H](COC(C)=O)[C@@H](OC(C)=O)[C@@H](OC(C)=O)[C@@H]4OC(C)=O)nn3)n2)cc1` (stereo in doubt) [Compound 32, (2S,3R,4R,5S,6S)-2-(Acetoxymethyl)-6-(4-((5-(4-methoxyphenyl)-7-oxopyrazolo[1,5-a]pyrimidin-1(7H)-yl)methyl)-1H-1,2,3-triazol-1-yl)tetrahydro-2H-pyran-3,4,5-triyl triacetate]?
**A.** viability at 10 µM: 92.5 ± 9.39%; viability at 25 µM: 86.2 ± 8.63%; viability at 50 µM: 72.5 ± 6.24%

**Q.** Which results are given for `CC(=O)OC[C@@H]1O[C@H](n2cc(Cn3ccc4nc(-c5ccc(Cl)cc5)cc(=O)n43)nn2)[C@@H](OC(C)=O)[C@H](OC(C)=O)[C@@H]1OC(C)=O` (stereo in doubt) [Compound 34, (2S,3R,4R,5S,6S)-2-(Acetoxymethyl)-6-(4-((5-(4-chlorophenyl)-7-oxopyrazolo[1,5-a]pyrimidin-1(7H)-yl)methyl)-1H-1,2,3-triazol-1-yl)tetrahydro-2H-pyran-3,4,5-triyl triacetate]?
**A.** viability at 10 µM: 78.5 ± 2.43%; viability at 25 µM: 76.8 ± 2.43%; viability at 50 µM: 73 ± 2.62%

**Q.** Which viability at 10 µM does the source give for `CC(=O)OC[C@@H]1O[C@H](n2cc(Cn3ccc4nc(-c5ccc(F)cc5)cc(=O)n43)nn2)[C@@H](OC(C)=O)[C@H](OC(C)=O)[C@@H]1OC(C)=O` (stereo in doubt) [Compound 35, (2S,3R,4R,5S,6S)-2-(Acetoxymethyl)-6-(4-((5-(4-fluorophenyl)-7-oxopyrazolo[1,5-a]pyrimidin-1(7H)-yl)methyl)-1H-1,2,3-triazol-1-yl)tetrahydro-2H-pyran-3,4,5-triyl triacetate] here?
**A.** Its viability at 10 µM is 82.4 ± 9.97%.

**Q.** What about the viability at 25 µM of the same molecule?
**A.** Its viability at 25 µM is 78.6 ± 10.1%.

**Q.** And the viability at 50 µM?
**A.** Its viability at 50 µM is 75.3 ± 6.17%.

**Q.** `CC(=O)OC[C@@H]1O[C@H](n2cc(Cn3ccc4nc(-c5ccc(C(C)C)cc5)cc(=O)n43)nn2)[C@@H](OC(C)=O)[C@H](OC(C)=O)[C@@H]1OC(C)=O` (stereo in doubt) [Compound 37, (2S,3R,4R,5S,6S)-2-(Acetoxymethyl)-6-(4-((5-(4-isopropylphenyl)-7-oxopyrazolo[1,5-a]pyrimidin-1(7H)-yl)methyl)-1H-1,2,3-triazol-1-yl)tetrahydro-2H-pyran-3,4,5-triyl triacetate] was tested. Which viability at 10 µM did it give?
**A.** The viability at 10 µM was 85.2 ± 3.5%.

**Q.** And the viability at 25 µM?
**A.** The viability at 25 µM was 80.5 ± 8.96%.

**Q.** And the viability at 50 µM?
**A.** The viability at 50 µM was 78.7 ± 2.56%.

**Q.** `CC(=O)OC[C@@H]1O[C@H](n2cc(Cn3ccc4nc(-c5ccc6ccccc6c5)cc(=O)n43)nn2)[C@@H](OC(C)=O)[C@H](OC(C)=O)[C@@H]1OC(C)=O` (stereo in doubt) [Compound 38, (2S,3R,4R,5S,6S)-2-(Acetoxymethyl)-6-(4-((5-(naphthalen-2-yl)-7-oxopyrazolo[1,5-a]pyrimidin-1(7H)-yl)methyl)-1H-1,2,3-triazol-1-yl)tetrahydro-2H-pyran-3,4,5-triyl triacetate] was tested. Which viability at 10 µM did it give?
**A.** The viability at 10 µM was 92 ± 8.31%.

**Q.** And the viability at 25 µM?
**A.** The viability at 25 µM was 89.6 ± 9.91%.

**Q.** What about the viability at 50 µM of the same molecule?
**A.** The viability at 50 µM was 67.7 ± 10.8%.

**Q.** `CC(=O)OC[C@@H]1O[C@H](n2cc(Cn3ccc4nc(-c5ccc6c(c5)OCO6)cc(=O)n43)nn2)[C@@H](OC(C)=O)[C@H](OC(C)=O)[C@@H]1OC(C)=O` (stereo in doubt) [Compound 39, (2S,3R,4R,5S,6S)-2-(Acetoxymethyl)-6-(4-((5-(benzo[d][1,3]dioxol-5-yl)-7-oxopyrazolo[1,5-a]pyrimidin-1(7H)-yl)methyl)-1H-1,2,3-triazol-1-yl)tetrahydro-2H-pyran-3,4,5-triyl triacetate] was tested. Which viability at 10 µM did it give?
**A.** The viability at 10 µM was 101 ± 9.67%.

**Q.** What about the viability at 25 µM of the same molecule?
**A.** Its viability at 25 µM is 98.25 ± 0.34%.

**Q.** And the viability at 50 µM?
**A.** The viability at 50 µM was 97.5 ± 1.88%.

**Q.** What does the source list for `CC(=O)OC[C@H]1O[C@H](n2cc(Cn3ccc4nc(-c5ccc(C)cc5)cc(=O)n43)nn2)[C@@H](OC(C)=O)[C@@H](OC(C)=O)[C@@H]1OC(C)=O` [Compound 40, (2R,3R,4S,5S,6S)-2-(Acetoxymethyl)-6-(4-((7-oxo-5-(p-tolyl)pyrazolo[1,5-a]pyrimidin-1(7H)-yl)methyl)-1H-1,2,3-triazol-1-yl)tetrahydro-2H-pyran-3,4,5-triyl triacetate]?
**A.** viability at 10 µM: 99 ± 7.7%; viability at 25 µM: 92.8 ± 7.09%; viability at 50 µM: 91.7 ± 9.12%

**Q.** `CC(=O)OC[C@H]1O[C@H](n2cc(Cn3ccc4nc(-c5ccc(Br)cc5)cc(=O)n43)nn2)[C@@H](OC(C)=O)[C@@H](OC(C)=O)[C@@H]1OC(C)=O` [Compound 42, (2R,3R,4S,5S,6S)-2-(Acetoxymethyl)-6-(4-((5-(4-bromophenyl)-7-oxopyrazolo[1,5-a]pyrimidin-1(7H)-yl)methyl)-1H-1,2,3-triazol-1-yl)tetrahydro-2H-pyran-3,4,5-triyl triacetate] was tested. Which viability at 10 µM did it give?
**A.** The viability at 10 µM was 81.3 ± 7.65%.

**Q.** And the viability at 25 µM?
**A.** The viability at 25 µM was 78.5 ± 6.58%.

**Q.** What about the viability at 50 µM of the same molecule?
**A.** The viability at 50 µM was 75.5 ± 8.45%.

**Q.** With `CC(=O)OC[C@H]1O[C@H](n2cc(Cn3ccc4nc(-c5ccc(Cl)cc5)cc(=O)n43)nn2)[C@@H](OC(C)=O)[C@@H](OC(C)=O)[C@@H]1OC(C)=O` [Compound 43, (2R,3R,4S,5S,6S)-2-(Acetoxymethyl)-6-(4-((5-(4-chlorophenyl)-7-oxopyrazolo[1,5-a]pyrimidin-1(7H)-yl)methyl)-1H-1,2,3-triazol-1-yl)tetrahydro-2H-pyran-3,4,5-triyl triacetate] as the molecule, how does the viability at 10 µM read?
**A.** The viability at 10 µM was 99.5 ± 10.2%.

**Q.** What about the viability at 25 µM of the same molecule?
**A.** The viability at 25 µM was 95.2 ± 10.6%.

**Q.** And the viability at 50 µM?
**A.** The viability at 50 µM was 71.4 ± 10.5%.

**Q.** Which results are given for `CC(=O)OC[C@H]1O[C@H](n2cc(Cn3ccc4nc(-c5ccc(F)cc5)cc(=O)n43)nn2)[C@@H](OC(C)=O)[C@@H](OC(C)=O)[C@@H]1OC(C)=O` [Compound 44, (2R,3R,4S,5S,6S)-2-(Acetoxymethyl)-6-(4-((5-(4-fluorophenyl)-7-oxopyrazolo[1,5-a]pyrimidin-1(7H)-yl)methyl)-1H-1,2,3-triazol-1-yl)tetrahydro-2H-pyran-3,4,5-triyl triacetate]?
**A.** viability at 10 µM: 98.4 ± 3.62%; viability at 25 µM: 90.1 ± 6.77%; viability at 50 µM: 89.6 ± 6.27%
